pKi: −log10 of the molar value. Active and inactive are the calls of the source. The calls are words filed in the database; no cut-off is given here.
Experiments:
[1] = target: Histamine H4 receptor (Homo sapiens, UniProt Q9H3N8); test: Displacement of [3H]histamine from human histamine H4 receptor expressed in HEK293T cells; format: cell-based, HEK-293T
[2] = target: T1, Histamine H1 receptor (Homo sapiens, UniProt P35367); test: Displacement of [3H]mepyramine from human histamine H1 receptor expressed in NIH3T3 cells at 10 uM; format: cell-based
Method in brief: (§1)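 Single-point radioligand displacement at the human receptor, performed externally, with ligand at 10 μM. Reported as % inhibition of radioligand binding, measured in duplicate.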

[3] = target: Histamine H3 receptor (Homo sapiens) (UniProt Q9Y5N1); test: Displacement of [3H]Nalpha-methyl-histamine from human histamine H3 receptor expressed in […] cells at 10 uM; format: cell-based; conditions: SK-N-MC; method in brief: as §1
[4] = target: Histamine H2 receptor (Homo sapiens) (UniProt P25021); test: Displacement of [3H]aminopotentidine from human histamine H2 receptor expressed in COS7 cells at 10 uM; format: cell-based; conditions: COS-7; method in brief: as §1
[5] = system: Rattus norvegicus; test: Antiinflammatory activity in Wistar rat assessed as inhibition of carrageenan-induced paw edema at 10 mg/kg, sc after 6 hrs; format: functional, organism-based; design: dose 10 mg/kg
Method in brief: (§2)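 Male Wistar rats (180–200 g), fasted; paw inflammation induced by subplantar injection of 0.1 mL 1% carrageenan in carboxymethylcellulose into left hind paw. Compound or vehicle (DMSO solution, freshly prepared) given s.c. at 0.1 mL per 100 g immediately before carrageenan. Paw volume by plethysmometer before injection and at 2, 4, 6 h; edema as % increase over preinjection value (=100). n = 6 per group.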

[6] = system: Rattus norvegicus; test: Antiinflammatory activity in Wistar rat assessed as inhibition of carrageenan-induced paw edema at 10 mg/kg, sc after 2 hrs; format: functional, organism-based; design: dose 10 mg/kg; method in brief: as §2
[7] = target: T1, Histamine H1 receptor; test: Displacement of [3H]mepyramine from human histamine H1 receptor expressed in NIH3T3 cells; format: cell-based
[8] = system: Rattus norvegicus; test: Antiinflammatory activity in Wistar rat assessed as inhibition of carrageenan-induced paw edema at 30 mg/kg, sc after 2 hr; format: functional, organism-based; design: dose 30 mg/kg; method in brief: as §2

T1 sequence (P35367 whole entry): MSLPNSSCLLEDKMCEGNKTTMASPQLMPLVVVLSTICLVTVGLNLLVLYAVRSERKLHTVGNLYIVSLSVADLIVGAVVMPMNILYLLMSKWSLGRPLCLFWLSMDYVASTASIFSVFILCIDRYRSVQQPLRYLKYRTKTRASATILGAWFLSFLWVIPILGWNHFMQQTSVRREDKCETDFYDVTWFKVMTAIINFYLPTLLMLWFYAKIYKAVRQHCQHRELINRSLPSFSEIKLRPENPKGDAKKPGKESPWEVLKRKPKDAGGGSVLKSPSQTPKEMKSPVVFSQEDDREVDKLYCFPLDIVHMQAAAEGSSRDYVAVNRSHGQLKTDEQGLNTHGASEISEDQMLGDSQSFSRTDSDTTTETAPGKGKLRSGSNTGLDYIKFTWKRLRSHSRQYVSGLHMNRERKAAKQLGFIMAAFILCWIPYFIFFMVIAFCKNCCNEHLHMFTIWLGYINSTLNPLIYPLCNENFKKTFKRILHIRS
Sequence of Histamine H4 receptor (Q9H3N8 whole entry): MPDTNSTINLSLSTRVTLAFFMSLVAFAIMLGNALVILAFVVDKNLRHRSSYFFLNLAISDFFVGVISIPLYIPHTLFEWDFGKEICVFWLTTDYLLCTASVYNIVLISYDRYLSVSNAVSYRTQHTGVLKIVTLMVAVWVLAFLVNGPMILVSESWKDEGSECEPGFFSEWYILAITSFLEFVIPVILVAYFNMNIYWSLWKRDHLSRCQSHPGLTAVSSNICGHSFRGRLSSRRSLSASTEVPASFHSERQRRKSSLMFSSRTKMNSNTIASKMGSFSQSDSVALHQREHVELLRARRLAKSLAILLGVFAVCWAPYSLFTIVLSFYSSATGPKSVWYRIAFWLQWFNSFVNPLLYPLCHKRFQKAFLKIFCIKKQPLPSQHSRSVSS
Sequence of Histamine H2 receptor (Homo sapiens) (P25021 whole entry): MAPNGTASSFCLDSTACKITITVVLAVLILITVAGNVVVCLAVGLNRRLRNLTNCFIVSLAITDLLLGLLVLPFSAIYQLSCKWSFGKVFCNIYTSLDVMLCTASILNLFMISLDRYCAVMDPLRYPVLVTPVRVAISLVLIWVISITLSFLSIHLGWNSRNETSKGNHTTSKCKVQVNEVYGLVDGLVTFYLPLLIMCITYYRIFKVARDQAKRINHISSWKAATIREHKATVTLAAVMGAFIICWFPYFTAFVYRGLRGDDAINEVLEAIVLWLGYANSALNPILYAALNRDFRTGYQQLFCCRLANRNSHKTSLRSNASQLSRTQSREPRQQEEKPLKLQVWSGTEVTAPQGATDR
Sequence of Histamine H3 receptor (Homo sapiens) (Q9Y5N1 whole entry): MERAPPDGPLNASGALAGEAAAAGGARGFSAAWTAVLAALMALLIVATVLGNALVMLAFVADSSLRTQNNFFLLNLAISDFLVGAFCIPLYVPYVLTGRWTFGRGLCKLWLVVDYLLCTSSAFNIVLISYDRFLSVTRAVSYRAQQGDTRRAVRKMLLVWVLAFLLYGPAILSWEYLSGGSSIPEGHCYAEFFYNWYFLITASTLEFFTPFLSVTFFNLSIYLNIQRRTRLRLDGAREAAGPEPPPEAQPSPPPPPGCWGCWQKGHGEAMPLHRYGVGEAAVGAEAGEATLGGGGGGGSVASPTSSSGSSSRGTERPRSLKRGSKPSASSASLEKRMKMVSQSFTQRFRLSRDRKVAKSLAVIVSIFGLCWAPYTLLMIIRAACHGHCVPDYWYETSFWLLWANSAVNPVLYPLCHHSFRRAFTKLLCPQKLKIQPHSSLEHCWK

Row | Structure (SMILES) | pKi [1] | other results
1 | CN1CCN(c2nc3ccccc3nc2OCc2ccccc2)CC1 | 6.53 | 
2 | COc1ccc(COc2nc3ccccc3nc2N2CCN(C)CC2)cc1 | 6.15 | 
3 | CN1CCN(c2nc3cc(Cl)c(Cl)cc3[nH]c2=O)CC1 | 8.25 | inhibition [2]: 7%; inhibition [3]: 64%; inhibition [4]: 42%; Activity [5]: Active; Activity [6]: Active
4 | CN1CCN(c2cnc3cc(Cl)ccc3n2)CC1 | 7.04 | 
5 | CC(C)COc1nc2ccccc2nc1N1CCN(C)CC1 | 5.24 | 
6 | CN1CCN(c2nc3cc(Cl)c(Cl)cc3nc2CCc2ccccc2)CC1 | 5.40 | 
7 | CN1CCN(c2nc3ccccc3nc2OCc2cccc(Cl)c2)CC1 | 6.57 | 
8 | CN1CCN(c2nc3ccccc3nc2OCc2ccccn2)CC1 | 6.33 | 
9 | CN1CCN(c2nc3ccccc3nc2OCc2ccc(Cl)cc2)CC1 | 5.64 | 
10 | CN1CCN(c2nc3ccccc3nc2Oc2ccc(F)cc2)CC1 | 5.80 | 
11 | CN1CCN(c2ccc3cc(Cl)ccc3n2)CC1 | 6.23 | 
12 | CN1CCN(c2cnc3ccccc3n2)CC1 | 6.05 | 
13 | CN1CCN(c2nc3ccccc3nc2Oc2cccc(N(C)C)c2)CC1 | 5.81 | 
14 | COc1nc2cc(Cl)c(Cl)cc2nc1N1CCN(C)CC1 | 7.24 | 
15 | CN1CCN(c2nc3ccccc3nc2NCc2ccccc2)CC1 | 5.13 | 
16 | Cc1cccc(Oc2nc3ccccc3nc2N2CCN(C)CC2)c1 | 6.24 | 
17 | CN1CCN(c2nc3ccccc3nc2OCCc2ccccc2)CC1 | 6.32 | 
18 | CN1CCCN(c2nc3cc(Cl)ccc3[nH]c2=O)CC1 | 6.01 | 
19 | Cc1nc2cc(Cl)c(Cl)cc2nc1N1CCN(C)CC1 | 7.20 | 
20 | CN1CCN(c2nc3ccccc3nc2OCc2ccncc2)CC1 | 5.36 | 
21 | CN1CCN(c2nc3ccccc3nc2Oc2ccc(Cl)c(Cl)c2)CC1 | 5.77 | 
22 | CN1CCN(c2nc3ccccc3nc2Sc2ccccc2)CC1 | 6.44 | 
23 | CN1CCN(c2nc3ccccc3nc2OCCCCc2ccccc2)CC1 | 5.53 | 

Row | Structure (SMILES) | pKi [1] | other results
24 | CCN1CCN(c2nc3ccccc3nc2Cc2ccccc2)CC1 | 5.57 | 
25 | CN1CCN(c2nc3ccccc3nc2Cl)CC1 | 6.64 | 
26 | CN1CCN(c2nc3ccccc3nc2Oc2cccnc2)CC1 | 5.89 | 
27 | CN1CCN(c2nc3ccccc3[nH]c2=O)CC1 | 7.21 | 
28 | CN1CCN(c2nc3ccccc3nc2Oc2ccc(Cl)cc2)CC1 | 5.63 | 
29 | CN1CCN(c2nc3ccccc3nc2-c2ccccc2)CC1 | 4.99 | 
30 | CN1CCN(c2nc3ccccc3nc2Oc2ccccc2)CC1 | 6.49 | 
31 | CN1CCN(c2nccc3ccccc23)CC1 | 4.69 | 
32 | CN(C)CCCOc1nc2ccccc2nc1N1CCN(C)CC1 | 5.40 | 
33 | CN1CCN(c2nc3ccccc3nc2OCc2cccnc2)CC1 | 5.53 | 
34 | CN1CCN(c2nc3cc(Cl)c(Cl)cc3nc2Oc2ccccc2)CC1 | 5.93 | 
35 | COc1ccc(Oc2nc3ccccc3nc2N2CCN(C)CC2)cc1 | 5.63 | 
36 | COc1nc2cc(Cl)ccc2nc1N1CCN(C)CC1 | 7.58 | 
37 | CN1CCN(c2nc3ccccc3nc2OC2CCCCC2)CC1 | 4.88 | 
38 | CN1CCN(c2nc3ccccc3nc2C(F)(F)F)CC1 | 5.60 | 
39 | CN1CCN(c2nc3cc(Cl)ccc3[nH]c2=O)CC1 | 7.93 | 
40 | CN1CCN(c2ccc3ccccc3n2)CC1 | 5.16 | 
41 | Cc1ccc(COc2nc3ccccc3nc2N2CCN(C)CC2)cc1 | 5.86 | 
42 | CCOc1nc2ccccc2nc1N1CCN(C)CC1 | 6.64 | 
43 | COc1nc2ccccc2nc1N1CCN(C)CC1 | 6.47 | 
44 | Cc1ccc(Oc2nc3ccccc3nc2N2CCN(C)CC2)cc1 | 5.66 | 
45 | CN1CCN(c2nc3ccccc3nc2Cc2ccccc2)CC1 | 7.40 | inhibition [2]: 86%; inhibition [3]: 26%; inhibition [4]: 62%; pKi [7]: 6.13; Activity [8]: Active
46 | Cc1nc2ccccc2nc1N1CCN(C)CC1 | 6.70 | 
